Laboratory results published in ChEMBL document CHEMBL4414643, “Pharmacokinetics of Phytocannabinoid Acids and Anticonvulsant Effect of Cannabidiolic Acid in a Mouse Model of Dravet Syndrome” (J Nat Prod, 2019).
The source made the active and inactive calls.

Legend:
[1] = Cmax in anesthetized C57BL/6J mouse brain at 10 mg/kg, ip administered as single dose measured upto 240 mins in presence of vegetable oil by LC-MS/MS analysis; assay type: ADME, organism-based; design: dose 10 mg/kg, route intraperitoneal; settings: in vivo, 4 h
Procedure, shortened: (§1)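 Male and female mice (C57BL/6J or C57BL/6J x 129 F1), postnatal days 21-28, single i.p. injection at 10 mL/kg in vegetable oil or ethanol–Tween 80–saline (1:1:18). Blood taken by cardiac puncture under isoflurane at time points 15–240 min. Plasma and PBS brain homogenate extracted with ice-cold acetonitrile, diazepam internal standard, quantified by LC-MS/MS. Mean concentrations per time point (n = 3-5); noncompartmental analysis.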

[2] = Half life in anesthetized C57BL/6J mouse brain at 10 mg/kg, ip administered as single dose measured upto 240 mins in presence of vegetable oil by LC-MS/MS analysis; assay type: ADME, organism-based; procedure, shortened: as §1
[3] = Half life in anesthetized C57BL/6J mouse plasma at 10 mg/kg, ip administered as single dose measured upto 240 mins by LC-MS/MS analysis; assay type: ADME, organism-based; procedure, shortened: as §1
[4] = Cmax in anesthetized C57BL/6J mouse plasma at 10 mg/kg, ip administered as single dose measured upto 240 mins in presence of tween-80 by LC-MS/MS analysis; assay type: ADME, organism-based; design: dose 10 mg/kg, route intraperitoneal; procedure, shortened: as §1
[5] = Tmax in anesthetized C57BL/6J mouse plasma at 10 mg/kg, ip administered as single dose measured upto 240 mins in presence of vegetable oil by LC-MS/MS analysis; assay type: ADME, organism-based; procedure, shortened: as §1
[6] = AUC in anesthetized C57BL/6J mouse plasma at 10 mg/kg, ip administered as single dose measured upto 240 mins by LC-MS/MS analysis; assay type: ADME, organism-based; design: time < 4 hr, dose 10 mg/kg, route intraperitoneal; procedure, shortened: as §1
[7] = Cmax in anesthetized C57BL/6J mouse plasma at 10 mg/kg, ip administered as single dose measured upto 240 mins in presence of vegetable oil by LC-MS/MS analysis; assay type: ADME, organism-based; design: dose 10 mg/kg, route intraperitoneal; procedure, shortened: as §1
[8] = Tmax in anesthetized C57BL/6J mouse brain at 10 mg/kg, ip administered as single dose measured upto 240 mins in presence of vegetable oil by LC-MS/MS analysis; assay type: ADME, organism-based; procedure, shortened: as §1
[9] = Dissociation constant, pKa of compound; assay type: physicochemical
[10] = Drug metabolism in brain of anesthetized C57BL/6J mouse at 10 mg/kg, ip by LC-MS/MS analysis; assay type: ADME, organism-based; settings: in vivo
Procedure, shortened: (§2)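 Mice aged 21-28 days postnatal received one i.p. dose (10 mL/kg), and plasma and brain were sampled at 15–240 min. Decarboxylated neutral cannabinoids were measured by LC-MS/MS against known standards, alongside the parent acid.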

[11] = Cmax in anesthetized C57BL/6J mouse plasma at 10 mg/kg, ip administered as single dose measured upto 240 mins by LC-MS/MS analysis; assay type: ADME, organism-based; design: dose 10 mg/kg, route intraperitoneal; procedure, shortened: as §1
[12] = Tmax in anesthetized C57BL/6J mouse brain at 10 mg/kg, ip administered as single dose measured upto 240 mins in presence of tween-80 by LC-MS/MS analysis; assay type: ADME, organism-based; procedure, shortened: as §1
[13] = Tmax in anesthetized C57BL/6J mouse brain at 10 mg/kg, ip administered as single dose measured upto 240 mins by LC-MS/MS analysis; assay type: ADME, organism-based; procedure, shortened: as §1
[14] = Ratio of drug level in anesthetized C57BL/6J mouse brain to plasma at 10 mg/kg, ip administered as single dose measured upto 240 mins by LC-MS/MS analysis; assay type: ADME, organism-based; settings: read-out: BPR; procedure, shortened: as §1
[15] = Tmax in anesthetized C57BL/6J mouse plasma at 10 mg/kg, ip administered as single dose measured upto 240 mins by LC-MS/MS analysis; assay type: ADME, organism-based; procedure, shortened: as §1
[16] = AUC in anesthetized C57BL/6J mouse plasma at 10 mg/kg, ip administered as single dose measured upto 240 mins in presence of vegetable oil by LC-MS/MS analysis; assay type: ADME, organism-based; design: time < 4 hr, dose 10 mg/kg, route intraperitoneal; procedure, shortened: as §1
[17] = AUC in anesthetized C57BL/6J mouse plasma at 10 mg/kg, ip administered as single dose measured upto 240 mins in presence of tween-80 by LC-MS/MS analysis; assay type: ADME, organism-based; design: dose 10 mg/kg, time < 4 hr, route intraperitoneal; procedure, shortened: as §1
[18] = Partition coefficient, log P of compound; assay type: physicochemical; settings: octanol/water
[19] = Cmax in anesthetized C57BL/6J mouse brain at 10 mg/kg, ip administered as single dose measured upto 240 mins in presence of tween-80 by LC-MS/MS analysis; assay type: ADME, organism-based; design: dose 10 mg/kg, route intraperitoneal; settings: in vivo, 4 h; procedure, shortened: as §1
[20] = Half life in anesthetized C57BL/6J mouse plasma at 10 mg/kg, ip administered as single dose measured upto 240 mins in presence of tween-80 by LC-MS/MS analysis; assay type: ADME, organism-based; procedure, shortened: as §1
[21] = AUC in anesthetized C57BL/6J mouse brain at 10 mg/kg, ip administered as single dose measured upto 240 mins in presence of tween-80 by LC-MS/MS analysis; assay type: ADME, organism-based; design: dose 10 mg/kg, time < 4 hr, route intraperitoneal; settings: in vivo, 4 h; procedure, shortened: as §1
[22] = Ratio of drug level in anesthetized C57BL/6J mouse brain to plasma at 5 mg/kg, ip administered as single dose measured upto 240 mins in presence of tween-80 by LC-MS/MS analysis; assay type: ADME, organism-based; settings: read-out: BPR
[23] = Ratio of drug level in anesthetized C57BL/6J mouse brain to plasma at 5 mg/kg, ip administered as single dose measured upto 240 mins in presence of vegetable oil by LC-MS/MS analysis; assay type: ADME, organism-based; settings: read-out: BPR
[24] = Half life in anesthetized C57BL/6J mouse brain at 10 mg/kg, ip administered as single dose measured upto 240 mins by LC-MS/MS analysis; assay type: ADME, organism-based; procedure, shortened: as §1
[25] = Cmax in anesthetized C57BL/6J mouse brain at 10 mg/kg, ip administered as single dose measured upto 240 mins by LC-MS/MS analysis; assay type: ADME, organism-based; design: dose 10 mg/kg, route intraperitoneal; settings: in vivo, 4 h; procedure, shortened: as §1
[26] = Half life in anesthetized C57BL/6J mouse plasma at 10 mg/kg, ip administered as single dose measured upto 240 mins in presence of vegetable oil by LC-MS/MS analysis; assay type: ADME, organism-based; procedure, shortened: as §1
[27] = Half life in anesthetized C57BL/6J mouse brain at 10 mg/kg, ip administered as single dose measured upto 240 mins in presence of tween-80 by LC-MS/MS analysis; assay type: ADME, organism-based; procedure, shortened: as §1
[28] = AUC in anesthetized C57BL/6J mouse brain at 10 mg/kg, ip administered as single dose measured upto 240 mins by LC-MS/MS analysis; assay type: ADME, organism-based; design: dose 10 mg/kg, time < 4 hr, route intraperitoneal; settings: in vivo, 4 h; procedure, shortened: as §1
[29] = tested on: Mus musculus; test: Anticonvulsant activity against hyperthermia-induced seizure in Scn1aRX/+ mouse model of Dravet syndrome assessed as increase in generalized tonic-clonic seizure temperature threshold at 10 to 30 mg/kg, ip administered as single dose measured by RET-3 rectal probe; assay type: functional, organism-based
[30] = Tmax in anesthetized C57BL/6J mouse plasma at 10 mg/kg, ip administered as single dose measured upto 240 mins in presence of tween-80 by LC-MS/MS analysis; assay type: ADME, organism-based; procedure, shortened: as §1
[31] = AUC in anesthetized C57BL/6J mouse brain at 10 mg/kg, ip administered as single dose measured upto 240 mins in presence of vegetable oil by LC-MS/MS analysis; assay type: ADME, organism-based; design: dose 10 mg/kg, time < 4 hr, route intraperitoneal; settings: in vivo, 4 h; procedure, shortened: as §1
[32] = Drug uptake in plasma of anesthetized C57BL/6J mouse at 10 mg/kg, ip by LC-MS/MS analysis; assay type: ADME, organism-based; settings: in vivo; procedure, shortened: as §2
[33] = Drug metabolism in brain of anesthetized C57BL/6J mouse assessed as decrease in decarboxylation of parent compound at 10 mg/kg, ip by LC-MS/MS analysis; assay type: ADME, organism-based; settings: in vivo; procedure, shortened: as §2
[34] = Drug metabolism in plasma of anesthetized C57BL/6J mouse assessed as decrease in decarboxylation of parent compound at 10 mg/kg, ip by LC-MS/MS analysis; assay type: ADME, organism-based; settings: in vivo; procedure, shortened: as §2
[35] = Drug uptake in plasma of anesthetized C57BL/6J mouse assessed as purity of compound at 10 mg/kg, ip by LC-MS/MS analysis; assay type: ADME, organism-based; settings: in vivo; procedure, shortened: as §2

Structure (SMILES)	half-life [3]	Cmax [4]	Tmax [5]	AUC at 4 h [6]	Cmax [7]	pKa [9]	Drug metabolism [10]	Cmax [11]	Tmax [13]	Kp at 4 h [14]	Tmax [15]	AUC at 4 h [16]	AUC at 4 h [17]	logP [18]	half-life [20]	half-life [24]	Cmax [25]	half-life [26]	AUC [28]	Tmax [30]	other results
C=C(C)[C@@H]1CCC(C)=C[C@H]1c1c(O)cc(CCCCC)c(C(=O)O)c1O [CANNABIDIOLIC ACID]	92 min	17600 ng/mL	30 min	78300 ng·h/mL	29600 ng/mL	2.91	Metabolite_Notdetected	29600 ng/mL	45 min	0.04	30 min	78300 ng·h/mL	9970 ng·h/mL	6.63	55 min	41 min	2 ng/mg	92 min	183 µg·min/g	15 min	Cmax [1]: 2 ng/mg; half-life [2]: 41 min; Tmax [8]: 45 min; Tmax [12]: 30 min; Cmax [19]: 13.2 ng/mg; AUC [21]: 1142 ng·min/g; Kp at 4 h [22]: 1.9; Kp at 4 h [23]: 0.04; half-life [27]: 67 min; Activity [29]: Active; AUC [31]: 183 ng·min/g; Drug uptake [32]: 0.5%
CCCCCc1cc(O)c(C/C=C(\C)CCC=C(C)C)c(O)c1C(=O)O [CANNABIGEROLIC ACID]	62 min			99300 ng·h/mL		2.92		63500 ng/mL	30 min	0.02	45 min			7.35		31 min	2.3 ng/mg		94 µg·min/g		Drug metabolism [33]: Metabolite_Notdetected; Drug metabolism [34]: Metabolite_Notdetected
CCCCCc1cc2c(c(O)c1C(=O)O)[C@@H]1C=C(C)CC[C@H]1C(C)(C)O2 [DELTA9-TETRAHYDROCANNABINOLIC ACID A]	67 min	6900 ng/mL	15 min	5030 ng·h/mL	2800 ng/mL	2.89	Metabolite_Notdetected	2800 ng/mL			15 min	5030 ng·h/mL	5630 ng·h/mL	6.25	33 min			67 min		15 min	Cmax ([1]; BLD = below limit of detection): Bld; Cmax ([19]; BLD = below limit of detection): Bld; Cmax ([25]; BLD = below limit of detection): Bld; Drug uptake [32]: 1%; Drug uptake [35]: 95%
